Source: ChEMBL document CHEMBL5724801, “EUbOPEN Chemogenomics Library - Multiplex” (2024)
Values joined by “and” are separate entries in the source; they are usually repeats but may differ in a detail not shown here. Identical values can stand only once.

Assays:
HEK-293T = assay: Multiplex assay against HEK293T; format: toxicity, cell-based; details: human
Method in brief: (§1)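 Four dyes were applied at seeding to live cells: Hoechst33342, BioTracker Green Microtubule Cytoskeleton Dye, MitoTracker Red and Annexin V Alexa Fluor 680. Imaging after compound addition used a CQ1 microscope at 37°C and 5% CO2. CellPathfinder machine-learning gating then sorted cells into Hoechst high-intensity objects or normal cells, normal cells into healthy, pyknosed or fragmented nuclei, and pyknosed cells into mitotic or apoptotic, with tubulin, mitochondrial-mass and membrane-permeability phenotypes given as per cents of healthy-nucleus cells.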

U2OS = assay: Multiplex assay against U2OS; format: toxicity, cell-based; details: human; method in brief: as §1
[1] = 24 h, 1 µM, compound concentration 1 uM
[2] = 24 h, 10 µM, compound concentration 10 uM
[3] = 48 h, 1 µM, compound concentration 1 uM
[4] = 48 h, 10 µM, compound concentration 10 uM
[5] = 12 h, 1 µM, compound concentration 1 uM
[6] = 12 h, 10 µM, compound concentration 10 uM

`C=CC(=O)Nc1cc(Nc2nccc(-n3cc(CN(C)C)c(-c4ccccc4)n3)n2)c(OC)cc1N1CCOCC1` [LAZERTINIB] was tested, and the “Population Normal (%)” value (HEK-293T; [1]) was 99.55% and 100%, the “Population Pyknosed Nuclei (%)” value (HEK-293T; [1]) was 31.59% and 77.87% and the “Population Tubulin-Different-Phenotype (%)” value (HEK-293T; [1]) was 50.85% and 47.62%. For the same molecule, the “Population Apoptotic (%)” value (HEK-293T; [2]) was 46.43% and 51.06%, the “Population Fragmented Nuclei (%)” value (HEK-293T; [2]) was 3.95% and 6.25% and the “Population Healthy Nuclei (%)” value (HEK-293T; [2]) was 22.37% and 9.82%. For the same molecule, the “Population Hoechst High Intensity Objects (%)” value (HEK-293T; [2]) was 1.3% and 0%, the “Population Membrane Permeable-Phenotype (%)” value (HEK-293T; [2]) was 1.96% and 0% and the “Population Mitotic Cells (%)” value (HEK-293T; [2]) was 53.57% and 48.94%. The “Population Normal (%)” value (HEK-293T; [2]) was 98.7% and 100%, the “Population Pyknosed Nuclei (%)” value (HEK-293T; [2]) was 73.68% and 83.93% and the “Population Tubulin-Different-Phenotype (%)” value (HEK-293T; [2]) was 100% and 54.55%. For the same molecule, the “Total Cell Count” value (HEK-293T; [2]) was 231 and 112, the “Population Apoptotic (%)” value (HEK-293T; [3]) was 12.5% and 24.32% and the “Population Fragmented Nuclei (%)” value (HEK-293T; [3]) was 3.16% and 5.04%. The “Population Healthy Nuclei (%)” value (HEK-293T; [3]) was 82.41% and 41.73%, the “Population Hoechst High Intensity Objects (%)” value (HEK-293T; [3]) was 0.11% and 1.42% and the “Population Membrane Permeable-Phenotype (%)” value (HEK-293T; [3]) was 7.11% and 0%. The “Population Mitochondria Different-Phenotype (%)” value (HEK-293T; [3]) was 43.78% and 63.79%, the “Population Mitotic Cells (%)” value (HEK-293T; [3]) was 87.5% and 75.68% and the “Population Normal (%)” value (HEK-293T; [3]) was 99.89% and 98.58%. The “Population Apoptotic (%)” value (HEK-293T; [4]) was 50% and 19.23%, the “Population Fragmented Nuclei (%)” value (HEK-293T; [4]) was 1.89% and 5.38% and the “Population Healthy Nuclei (%)” value (HEK-293T; [4]) was 64.67% and 34.62%. The “Population Hoechst High Intensity Objects (%)” value (HEK-293T; [4]) was 0%, the “Population Membrane Permeable-Phenotype (%)” value (HEK-293T; [4]) was 9.27% and 0% and the “Population Mitochondria Different-Phenotype (%)” value (HEK-293T; [4]) was 73.66% and 40%. For the same molecule, the “Population Mitotic Cells (%)” value (HEK-293T; [4]) was 50% and 80.77%, the “Population Normal (%)” value (HEK-293T; [4]) was 100% and the “Population Pyknosed Nuclei (%)” value (HEK-293T; [4]) was 33.44% and 60%. The “Total Cell Count” value (HEK-293T; [4]) was 317 and 130, the “Population Apoptotic (%)” value (U2OS; [5]) was 37.5% and 46.67% and the “Population Fragmented Nuclei (%)” value (U2OS; [5]) was 2.41% and 2.92%. For the same molecule, the “Population Healthy Nuclei (%)” value (U2OS; [5]) was 85.54% and 75.18%, the “Population Hoechst High Intensity Objects (%)” value (U2OS; [5]) was 0% and the “Population Membrane Permeable-Phenotype (%)” value (U2OS; [5]) was 40.14% and 54.37%. For the same molecule, the “Population Mitotic Cells (%)” value (U2OS; [5]) was 62.5% and 53.33%, the “Population Normal (%)” value (U2OS; [5]) was 100% and the “Population Pyknosed Nuclei (%)” value (U2OS; [5]) was 12.05% and 21.9%. For the same molecule, the “Population Tubulin-Different-Phenotype (%)” value (U2OS; [5]) was 55.63% and 64.08%, the “Total Cell Count” value (U2OS; [5]) was 332 and 137 and the “Population Apoptotic (%)” value (U2OS; [6]) was 49.07% and 38.89%. For the same molecule, the “Population Fragmented Nuclei (%)” value (U2OS; [6]) was 3.84% and 4.81%, the “Population Healthy Nuclei (%)” value (U2OS; [6]) was 68.54% and 60.58% and the “Population Hoechst High Intensity Objects (%)” value (U2OS; [6]) was 0%. The “Population Membrane Permeable-Phenotype (%)” value (U2OS; [6]) was 48.88% and 50.79%, the “Population Mitotic Cells (%)” value (U2OS; [6]) was 50.93% and 61.11% and the “Population Normal (%)” value (U2OS; [6]) was 100%. For the same molecule, the “Population Pyknosed Nuclei (%)” value (U2OS; [6]) was 27.62% and 34.62%, the “Population Tubulin-Different-Phenotype (%)” value (U2OS; [6]) was 97.39% and 85.71% and the “Population Apoptotic (%)” value (U2OS; [1]) was 29.69% and 52.94%. For the same molecule, the “Population Fragmented Nuclei (%)” value (U2OS; [1]) was 2.35% and 3.45%, the “Population Healthy Nuclei (%)” value (U2OS; [1]) was 80.94% and 73.1% and the “Population Hoechst High Intensity Objects (%)” value (U2OS; [1]) was 0%. For the same molecule, the “Population Membrane Permeable-Phenotype (%)” value (U2OS; [1]) was 20% and 30.19%, the “Population Mitotic Cells (%)” value (U2OS; [1]) was 70.31% and 47.06% and the “Population Normal (%)” value (U2OS; [1]) was 100%. The “Population Pyknosed Nuclei (%)” value (U2OS; [1]) was 16.71% and 23.45%, the “Population Tubulin-Different-Phenotype (%)” value (U2OS; [1]) was 32.58% and 42.45% and the “Total Cell Count” value (U2OS; [1]) was 383 and 145. The “Population Apoptotic (%)” value (U2OS; [2]) was 55.04% and 53.66%, the “Population Fragmented Nuclei (%)” value (U2OS; [2]) was 3.46% and 5.83% and the “Population Healthy Nuclei (%)” value (U2OS; [2]) was 64.69% and 54.37%. For the same molecule, the “Population Hoechst High Intensity Objects (%)” value (U2OS; [2]) was 0.25% and 0%, the “Population Membrane Permeable-Phenotype (%)” value (U2OS; [2]) was 39.69% and 35.71% and the “Population Mitotic Cells (%)” value (U2OS; [2]) was 44.96% and 46.34%. The “Population Normal (%)” value (U2OS; [2]) was 99.75% and 100%, the “Population Pyknosed Nuclei (%)” value (U2OS; [2]) was 31.85% and 39.81% and the “Population Tubulin-Different-Phenotype (%)” value (U2OS; [2]) was 93.51% and 87.5%. For the same molecule, the “Population Apoptotic (%)” value (U2OS; [3]) was 61.96% and 68.33%, the “Population Fragmented Nuclei (%)” value (U2OS; [3]) was 3% and 6.88% and the “Population Healthy Nuclei (%)” value (U2OS; [3]) was 79.78% and 55.62%. The “Population Hoechst High Intensity Objects (%)” value (U2OS; [3]) was 0%, the “Population Mitotic Cells (%)” value (U2OS; [3]) was 38.04% and 31.67% and the “Population Normal (%)” value (U2OS; [3]) was 100%. The “Population Pyknosed Nuclei (%)” value (U2OS; [3]) was 17.23% and 37.5%, the “Population Tubulin-Different-Phenotype (%)” value (U2OS; [3]) was 15.02% and 28.09% and the “Population Apoptotic (%)” value (U2OS; [4]) was 64.5% and 69.23%. The “Population Fragmented Nuclei (%)” value (U2OS; [4]) was 5.97% and 5.31%, the “Population Healthy Nuclei (%)” value (U2OS; [4]) was 59.26% and 60.18% and the “Population Hoechst High Intensity Objects (%)” value (U2OS; [4]) was 0%. For the same molecule, the “Population Membrane Permeable-Phenotype (%)” value (U2OS; [4]) was 31.6% and 30.88%, the “Population Mitotic Cells (%)” value (U2OS; [4]) was 35.5% and 30.77% and the “Population Normal (%)” value (U2OS; [4]) was 100%. For the same molecule, the “Population Pyknosed Nuclei (%)” value (U2OS; [4]) was 34.77% and 34.51% and the “Population Tubulin-Different-Phenotype (%)” value (U2OS; [4]) was 77.43% and 79.41%.
